As a reminder, the EC50 is the midpoint of the concentration-response curve. One may read the IC50 as the concentration that inhibits the measured activity by half. Low readings indicate greater potency, high ones weaker potency.

Data set [1] has as its target T1, Integrin alpha4/beta7 complex (Homo sapiens, UniProt P26010+P48169). Kind of data set: Agonist activity at alpha4beta7 integrin receptor in human RPMI-8866 cells assessed as inhibition of mucosal vascular add-ressin cell adhesion molecule 1-induced cell adhesion pre-incubated for 30 mins followed by 30 mins incubation in mucosal vascular add-ressin cell adhesion molecule 1 coated wells by fluorescence plate reader assay. Type of data set: cell-based.

In data set [2] the target is T2, Integrin alpha-M/beta-2 (Homo sapiens, UniProt P05107+P11215). Kind of data set: Agonist activity at alphaMbeta2 integrin receptor in human HL-60 cells assessed as inhibition of fibrinogen-induced cell adhesion pre-incubated for 30 mins followed by 30 mins incubation in fibrinogen coated wells by fluorescence plate reader assay. Format: cell-based.
T2 sequence (P05107 23-769 limits assumed, other chains not shown): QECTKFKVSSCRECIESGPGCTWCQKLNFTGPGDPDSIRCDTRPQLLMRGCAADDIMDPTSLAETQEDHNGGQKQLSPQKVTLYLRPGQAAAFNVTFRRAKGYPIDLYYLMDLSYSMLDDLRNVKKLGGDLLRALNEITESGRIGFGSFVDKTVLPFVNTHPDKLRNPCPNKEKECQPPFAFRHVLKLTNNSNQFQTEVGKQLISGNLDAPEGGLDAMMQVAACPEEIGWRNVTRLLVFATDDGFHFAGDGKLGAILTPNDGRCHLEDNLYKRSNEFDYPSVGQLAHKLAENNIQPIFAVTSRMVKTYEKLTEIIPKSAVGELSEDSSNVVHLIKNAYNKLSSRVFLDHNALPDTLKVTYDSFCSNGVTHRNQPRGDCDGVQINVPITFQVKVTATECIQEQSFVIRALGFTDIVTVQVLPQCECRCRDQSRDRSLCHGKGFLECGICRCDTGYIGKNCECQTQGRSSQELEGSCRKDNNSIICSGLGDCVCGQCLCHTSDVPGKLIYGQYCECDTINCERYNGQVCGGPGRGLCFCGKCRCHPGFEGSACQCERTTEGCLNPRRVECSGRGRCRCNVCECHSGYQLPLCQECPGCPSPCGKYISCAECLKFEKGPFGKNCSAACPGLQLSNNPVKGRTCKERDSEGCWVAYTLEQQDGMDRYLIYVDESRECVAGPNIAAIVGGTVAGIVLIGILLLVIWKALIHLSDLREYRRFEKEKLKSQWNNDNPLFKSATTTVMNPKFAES
In data set [3] the target is T3, Integrin alpha-4/beta-1 (Homo sapiens, UniProt P05556+P13612). Kind of data set: Agonist activity at alpha4beta1 integrin receptor in human Jurkat E6.1 cells assessed as inhibition of fibronectin-induced cell adhesion pre-incubated for 30 mins followed by 30 mins incubation in fibronectin coated wells by fluorescence plate reader assay. Format: cell-based.
T3 sequence (P05556 whole entry): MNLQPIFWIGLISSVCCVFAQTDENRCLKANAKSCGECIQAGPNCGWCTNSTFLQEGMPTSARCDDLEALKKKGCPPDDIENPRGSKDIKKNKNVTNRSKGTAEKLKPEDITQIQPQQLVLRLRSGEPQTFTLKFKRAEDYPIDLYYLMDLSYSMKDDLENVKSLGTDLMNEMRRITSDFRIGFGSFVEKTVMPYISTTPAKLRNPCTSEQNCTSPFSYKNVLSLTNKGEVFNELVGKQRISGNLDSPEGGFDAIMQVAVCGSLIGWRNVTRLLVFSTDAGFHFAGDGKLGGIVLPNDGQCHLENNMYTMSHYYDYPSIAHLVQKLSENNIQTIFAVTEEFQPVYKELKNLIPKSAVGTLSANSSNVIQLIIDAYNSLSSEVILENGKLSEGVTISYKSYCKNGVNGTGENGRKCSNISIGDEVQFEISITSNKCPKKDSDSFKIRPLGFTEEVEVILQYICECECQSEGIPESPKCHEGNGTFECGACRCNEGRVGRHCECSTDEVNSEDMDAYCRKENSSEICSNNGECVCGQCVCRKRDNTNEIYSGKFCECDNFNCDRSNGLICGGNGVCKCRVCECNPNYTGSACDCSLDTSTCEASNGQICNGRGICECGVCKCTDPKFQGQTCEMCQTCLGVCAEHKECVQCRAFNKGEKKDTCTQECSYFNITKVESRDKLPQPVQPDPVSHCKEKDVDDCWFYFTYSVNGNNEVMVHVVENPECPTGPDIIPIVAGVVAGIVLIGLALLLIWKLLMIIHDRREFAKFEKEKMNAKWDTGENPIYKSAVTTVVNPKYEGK
T3 sequence (P13612 whole entry): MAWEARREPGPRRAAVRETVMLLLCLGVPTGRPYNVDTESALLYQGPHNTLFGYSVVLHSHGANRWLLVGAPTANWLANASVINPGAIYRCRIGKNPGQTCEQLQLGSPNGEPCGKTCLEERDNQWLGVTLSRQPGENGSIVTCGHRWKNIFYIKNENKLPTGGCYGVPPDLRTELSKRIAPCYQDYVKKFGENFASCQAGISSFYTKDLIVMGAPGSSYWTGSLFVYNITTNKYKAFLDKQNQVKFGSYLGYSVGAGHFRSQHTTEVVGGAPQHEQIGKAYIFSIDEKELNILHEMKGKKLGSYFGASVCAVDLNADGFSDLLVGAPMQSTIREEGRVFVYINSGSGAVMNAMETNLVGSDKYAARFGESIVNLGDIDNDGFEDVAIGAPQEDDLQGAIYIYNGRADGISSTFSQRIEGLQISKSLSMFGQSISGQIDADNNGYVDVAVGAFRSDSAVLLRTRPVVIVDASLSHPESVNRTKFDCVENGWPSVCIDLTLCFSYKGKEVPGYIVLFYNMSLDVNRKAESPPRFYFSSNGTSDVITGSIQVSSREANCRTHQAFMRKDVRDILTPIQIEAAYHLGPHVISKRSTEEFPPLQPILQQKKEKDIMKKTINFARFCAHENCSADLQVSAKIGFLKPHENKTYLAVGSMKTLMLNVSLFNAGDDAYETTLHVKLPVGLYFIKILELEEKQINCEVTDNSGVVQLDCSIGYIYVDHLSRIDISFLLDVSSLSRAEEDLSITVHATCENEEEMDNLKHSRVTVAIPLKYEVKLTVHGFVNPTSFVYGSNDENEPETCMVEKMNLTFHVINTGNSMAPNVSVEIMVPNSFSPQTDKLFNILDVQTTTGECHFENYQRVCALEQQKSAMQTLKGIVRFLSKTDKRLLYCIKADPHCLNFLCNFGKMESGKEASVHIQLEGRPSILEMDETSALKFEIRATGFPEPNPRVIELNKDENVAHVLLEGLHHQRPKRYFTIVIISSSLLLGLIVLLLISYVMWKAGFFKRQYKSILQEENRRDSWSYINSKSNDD
In data set [4] the target is T3, Integrin alpha-4/beta-1. Kind of data set: Binding affinity to alpha4beta1 integrin receptor (unknown origin) preincubated for 30 mins followed by 30 mins incubation in vascular cell adhesion molecule 1-induced cell adhesion coated wells by fluorescence based assay. Type of data set: protein-complex assay.
The target in data set [5] is T2, Integrin alpha-M/beta-2. Kind of data set: Binding affinity to alphaMbeta2 integrin receptor (unknown origin) preincubated for 30 mins followed by 30 mins incubation in fibrinogen coated wells by fluorescence based assay. Type of data set: protein-complex assay.
In data set [6] the target is T3, Integrin alpha-4/beta-1. Kind of data set: Binding affinity to alpha4beta1 integrin receptor (unknown origin) preincubated for 30 mins followed by 30 mins incubation in fibronectin coated wells by fluorescence based assay. Type of data set: protein-complex assay.
Data set [7] concerns the target T1, Integrin alpha4/beta7 complex. Kind of data set: Binding affinity to alpha4beta7 integrin receptor (unknown origin) preincubated for 30 mins followed by 30 mins incubation in mucosal vascular add-ressin cell adhesion molecule 1 coated wells by fluorescence based assay. Type of data set: protein-complex assay.
Another data set concerns the target Integrin alpha-5/beta-1 (Homo sapiens, UniProt P05556+P08648). Kind of data set: Binding affinity to alpha5beta1 integrin receptor (unknown origin) preincubated for 30 mins followed by 30 mins incubation in fibronectin coated wells by fluorescence based assay. Format: protein-complex assay.
Data set [8] can be described thus: Stability in mouse serum assessed as parent compound remaining incubated upto 3 hrs by RP HPLC analysis. To be noted: read-out: Stability. Type of data set: ADME, cell-free. In short, it runs like this: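 Peptide stock (10 mM in Tris buffer pH 7.4) diluted 1:20 into mouse serum and held at 37 °C. […] Remaining peptide in the supernatant measured by RP HPLC. Triplicate, repeated three times.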

Starred links: 1 amine or outer side, 2 acyl side, 3 side chain; linkers in the order of their positions; H or OH if unused. Positions of bridges follow the written chain, without caps; N, C: chain ends. Non-standard residues stand in square brackets, D forms with d. Residues, ends and D or L forms follow the SMILES beside them. Groups on a side chain read outwards from the residue. *: point of attachment. dPhe(4-NH2) = Nc1ccc(C[C@@H](N)C(=O)O)cc1; Phe(4-NH2) = Nc1ccc(C[C@H](N)C(=O)O)cc1; X1 = O=C(Cc1ccc(N[*:1])cc1)[*:2]; NH(2-Me-phenyl) = Cc1ccccc1N*; Phg = N[C@H](C(=O)O)c1ccccc1; d(β3hA) = C[C@@H](N)CC(=O)O; CO = O=C([*:1])[*:2]; NHPr = CCCN*

T1 sequence (P48169 whole entry): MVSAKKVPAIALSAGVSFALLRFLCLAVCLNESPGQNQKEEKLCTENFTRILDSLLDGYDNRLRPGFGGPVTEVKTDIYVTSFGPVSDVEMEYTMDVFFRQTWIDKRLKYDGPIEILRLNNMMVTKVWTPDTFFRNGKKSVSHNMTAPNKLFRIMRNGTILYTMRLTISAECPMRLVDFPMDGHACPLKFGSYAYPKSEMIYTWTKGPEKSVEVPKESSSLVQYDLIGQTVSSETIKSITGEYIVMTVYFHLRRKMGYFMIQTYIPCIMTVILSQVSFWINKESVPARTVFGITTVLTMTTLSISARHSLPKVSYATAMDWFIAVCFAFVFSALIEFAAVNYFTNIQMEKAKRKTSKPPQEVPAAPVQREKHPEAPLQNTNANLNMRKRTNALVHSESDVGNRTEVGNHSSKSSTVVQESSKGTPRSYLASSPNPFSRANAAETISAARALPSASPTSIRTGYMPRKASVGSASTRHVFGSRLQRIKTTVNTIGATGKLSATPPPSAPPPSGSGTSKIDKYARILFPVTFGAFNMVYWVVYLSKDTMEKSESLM
T1 sequence (P26010 whole entry): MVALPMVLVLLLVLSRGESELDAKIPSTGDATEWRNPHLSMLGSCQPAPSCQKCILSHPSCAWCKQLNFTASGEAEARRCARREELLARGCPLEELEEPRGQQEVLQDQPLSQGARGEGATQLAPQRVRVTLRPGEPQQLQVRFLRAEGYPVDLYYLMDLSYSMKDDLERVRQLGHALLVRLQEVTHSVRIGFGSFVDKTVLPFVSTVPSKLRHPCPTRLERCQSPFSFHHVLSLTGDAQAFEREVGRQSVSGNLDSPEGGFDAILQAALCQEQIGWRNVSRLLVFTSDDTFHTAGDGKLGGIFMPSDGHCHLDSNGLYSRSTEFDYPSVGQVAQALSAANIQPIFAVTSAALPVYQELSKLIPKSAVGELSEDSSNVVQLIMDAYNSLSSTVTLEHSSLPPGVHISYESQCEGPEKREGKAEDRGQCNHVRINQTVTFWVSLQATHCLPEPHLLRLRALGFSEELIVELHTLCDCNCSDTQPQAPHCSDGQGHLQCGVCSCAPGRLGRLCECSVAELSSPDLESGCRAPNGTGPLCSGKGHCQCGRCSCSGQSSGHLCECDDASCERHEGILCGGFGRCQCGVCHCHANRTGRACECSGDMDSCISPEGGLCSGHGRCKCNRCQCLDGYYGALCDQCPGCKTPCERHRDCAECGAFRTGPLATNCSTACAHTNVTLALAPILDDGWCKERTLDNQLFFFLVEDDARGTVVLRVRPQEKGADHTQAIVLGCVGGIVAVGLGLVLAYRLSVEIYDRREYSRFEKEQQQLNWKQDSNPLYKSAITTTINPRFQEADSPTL

For the compound `Cc1ccccc1NC(=O)N1C(=O)CC1CC(=O)NCC(=O)O` (centres undefined), the EC50 (in [1]; on Integrin alpha-M/beta-2 [2]) was above 5 µM in each case.

Regarding `Cc1ccccc1NC(=O)N1C(=O)CC1CC(=O)O` (centres undefined), the concentration for a half-maximal effect (EC50) (in data set [1]; at Integrin alpha-M/beta-2 [2]) was above 5 µM in each case. As to `Cc1ccccc1NC(=O)Nc1ccc(C[C@@H]2NC(=O)C[C@@H](C(=O)O)NC(=O)[C@H](C(C)C)NC(=O)[C@H](C)NC(=O)[C@H](Cc3ccccc3)NC2=O)cc1` ([Phe(4-NH2)]([CO-NH(2-Me-phenyl)])FAVD-OH; lactam N-5), the half-maximal effective concentration (EC50) at Integrin alpha-4/beta-1 [3] worked out at 1.06 µM. Moreover, the IC50 was 0.899 µM at Integrin alpha-4/beta-1 [4]; above 5 µM at Integrin alpha-M/beta-2 [5]; 0.976 µM at Integrin alpha-4/beta-1 [6]; above 5 µM in [7]; above 5 µM on Integrin alpha-5/beta-1. `Cc1ccccc1NC(=O)Nc1ccc(C[C@@H]2NC(=O)C[C@@H](C(=O)O)NC(=O)[C@H](C(C)C)NC(=O)[C@H](CC(=O)O)NC(=O)[C@H](Cc3ccccc3)NC2=O)cc1` ([Phe(4-NH2)]([CO-NH(2-Me-phenyl)])FDVD-OH; lactam N-5): the EC50 on Integrin alpha-4/beta-1 [3] is above 5 µM. Still for that read-out and setting: to `CCCNC(=O)[C@@H]1CC(=O)N[C@@H](Cc2ccc(NC(=O)Nc3ccccc3C)cc2)C(=O)N[C@@H](CC(C)C)C(=O)N[C@@H](CC(=O)O)C(=O)N[C@@H](C(C)C)C(=O)N1` ([Phe(4-NH2)]([CO-NH(2-Me-phenyl)])LDVD-NHPr; lactam N-5) belongs above 5 µM. On to `Cc1ccccc1NC(=O)Nc1ccc(C[C@@H]2NC(=O)C[C@@H](C(=O)O)NC(=O)[C@H](C(C)C)NC(=O)[C@H](CC(=O)O)NC(=O)[C@H](CC(C)C)NC2=O)cc1` ([Phe(4-NH2)]([CO-NH(2-Me-phenyl)])LDVD-OH; lactam N-5), for which the remaining at 3 h in data set [8] was above 85%. As to `Cc1ccccc1NC(=O)Nc1ccc(C[C@H]2NC(=O)C[C@@H](C(=O)O)NC(=O)[C@H](C(C)C)NC(=O)[C@H](CC(=O)O)NC(=O)[C@H](CC(C)C)NC2=O)cc1` ([dPhe(4-NH2)]([CO-NH(2-Me-phenyl)])LDVD-OH; lactam N-5), the remaining at 3 h in data set [8] is above 85%.

Take `Cc1ccccc1NC(=O)Nc1ccc(C[C@H]2NC(=O)C[C@@H](C(=O)O)NC(=O)[C@H](c3ccccc3)NC(=O)[C@H](CC(=O)O)NC(=O)[C@H](CC(C)C)NC2=O)cc1` ([dPhe(4-NH2)]([CO-NH(2-Me-phenyl)])LD[Phg]D-OH; lactam N-5): the half-maximal effective concentration (EC50) on Integrin alpha-4/beta-1 [3] is above 5 µM.

As to `Cc1ccccc1NC(=O)Nc1ccc(C[C@H]2NC(=O)C[C@@H](C)NC(=O)[C@H](C(C)C)NC(=O)[C@H](CC(=O)O)NC(=O)[C@H](CC(C)C)NC2=O)cc1` (cyclo(DV[d(β3hA)][dPhe(4-NH2)]([CO-NH(2-Me-phenyl)])L)), the EC50 at Integrin alpha-4/beta-1 [3] was above 5 µM. The same measure, in the same setting: to `Cc1ccccc1NC(=O)Nc1ccc(C[C@@H]2NC(=O)C[C@@H](C)NC(=O)[C@H](C(C)C)NC(=O)[C@H](CC(=O)O)NC(=O)[C@H](CC(C)C)NC2=O)cc1` (cyclo([Phe(4-NH2)]([CO-NH(2-Me-phenyl)])LDV[d(β3hA)])) belongs above 5 µM. In the case of `Cc1ccccc1NC(=O)Nc1ccc(CC(=O)N[C@@H](CC(C)C)C(=O)N[C@@H](CC(=O)O)C(=O)N[C@H](C(=O)N2CCC[C@H]2C(=O)O)C(C)C)cc1` ({NH(2-Me-phenyl)-CO}-[X1]LDVP-OH), the IC50 (at Integrin alpha-M/beta-2 [5]; in data set [7]) was above 1 µM in each case.

For the origin of these results see ChEMBL document CHEMBL5380839, “Design and Pharmacological Characterization of α4β1 Integrin Cyclopeptide Agonists: Computational Investigation of Ligand Determinants for Agonism versus Antagonism” (J Med Chem, 2023).
